PGC1a acetyl inh: modulators of PGC1a acetylation. U2OS PGC1a acetylation, AlphaScreen anti-acetyl-lysine; with virally co-expressed GCN5 acetyltransferase. inhibition, % at 15.6 µM. 350,000 compounds, 0.17% hits. AID 651687;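 active = every replicate shows inhibition of at least 40%; inconclusive = mean inhibition at least 40% but some replicate below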
DENV2 CPE rescue: protects cells from dengue virus 2 cytopathic effect; DENV2-infected cells, cytopathic effect rescue, plate reader; CPE inhibition, % at 9.99 µM; 350,000 compounds, 1.7% hits; AID 651640; in the data active = CPE inhibition above about 20%, passing the limit was not always enough; inconclusive = no clear call, values can overlap the other calls; tested in BHK-21 cells
SIRT5 inh: blocks human SIRT5 desuccinylation of peptide | Q9NXA8 | Purified SirT5, succinyl-peptide AMC, trypsin-coupled fluorescence | inhibition, % at 15 µM | 330,000 compounds, 1.1% hits; in the data active = inhibition above about 15%; inconclusive = no clear call, values can overlap the other calls
Target sequence (Q9NXA8 whole entry, looked up): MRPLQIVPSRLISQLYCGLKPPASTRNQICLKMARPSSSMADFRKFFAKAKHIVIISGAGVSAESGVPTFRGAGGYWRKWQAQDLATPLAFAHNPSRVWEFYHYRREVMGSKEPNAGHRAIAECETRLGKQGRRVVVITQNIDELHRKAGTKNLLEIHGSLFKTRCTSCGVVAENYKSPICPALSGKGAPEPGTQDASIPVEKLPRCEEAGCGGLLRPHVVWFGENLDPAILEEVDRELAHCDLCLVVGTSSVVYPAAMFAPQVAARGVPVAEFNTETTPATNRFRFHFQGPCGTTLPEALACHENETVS
C2C12 statin: suppressors of simvastatin-induced myotoxicity in C2C12 myotubes; 330,000 compounds, 0.78% hits; ATP luminescence, 48 h; scaled: DMSO 0, geranylgeraniol control 100; rescue of ATP level, % at 7.49 µM;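 active = mean ATP rescue above about 67%, or every replicate alone reaching that limit, limit read from the data, passing the limit was not always enough; inconclusive = no clear call, values can overlap the other calls; inactive = mean under the limit and some replicate under it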;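 also: myotubes were challenged with 10 µM simvastatin during compound exposure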
S100A4 MyoIIA: S100A4-myosin IIA interaction inhibition | P26447 | S100A4/TAMRA-MyoIIA peptide fluorescence polarization | inhibition, % at 10.7 µM | 360,000 compounds, 0.14% hits;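 active = mean inhibition of at least 70% across replicates, with every replicate also reaching that level; inconclusive = mean inhibition reaches 70% but some replicates fall short; inactive = mean inhibition below 70%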
Target sequence (P26447 whole entry, looked up): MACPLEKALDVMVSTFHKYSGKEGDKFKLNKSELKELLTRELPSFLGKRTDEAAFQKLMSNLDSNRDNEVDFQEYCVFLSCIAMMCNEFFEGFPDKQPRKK
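assay system = human S100A4 monomer with TAMRA-labelled myosin IIA peptide | also added = labelled myosin peptide probe, 5 nM | incubation = 5 min between mix addition and reading | control set = DMSO and TFP controls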
A number is an active result; n = inactive; u = inconclusive; x = no result given; ! = a repeat was not active. Sampled rows, rich in hits. Any-hit rate of the full collection: about 2.9%.

SMILES	PGC1a acetyl inh	DENV2 CPE rescue	SIRT5 inh	C2C12 statin	S100A4 MyoIIA
COc1ccc(NC(=O)N(C)C[C@H]2Oc3ncc(C#CCN(C)C)cc3C(=O)N([C@@H](C)CO)C[C@@H]2C)cc1	n	x	22	n	n
COc1ccc(S(=O)(=O)Nc2cccc3c2O[C@H](CN(C)Cc2ccccc2)[C@H](C)CN([C@H](C)CO)C3=O)cc1	n	n	n	n	n
C[C@@H](NC(=O)[C@@H]1[C@@H](CO)[C@@H]2Cn3c(cccc3=O)[C@@H]2N1CC1CCCC1)c1ccccc1	x	156	n	n	x
Cc1ccc(O)c(NC(=O)c2cc(-c3ccc(F)cc3)on2)c1	n	n	n	n	n
CC(C)NC(=O)N(C)C[C@@H]1OCc2cnnn2CCCC(=O)N([C@H](C)CO)C[C@@H]1C	n	n	n	n	n
C[C@@H]1CN([C@@H](C)CO)C(=O)c2cc(NS(C)(=O)=O)ccc2O[C@@H](C)CCCCO[C@H]1CN(C)C(=O)c1ccncc1	n	68.8	n	x	n
CC=Cc1ccc2n(c1=O)C[C@@H]1[C@@H](CO)[C@H](C(=O)NCc3ccc(F)cc3)N(CC)[C@H]21 (mixture of isomers)	x	n	n	n	n
O=C(Nc1ccccc1)Nc1ccc2c(c1)[C@@H]1C[C@H](CC(=O)N3CCCCC3)O[C@@H](CO)[C@@H]1O2	n	u	n	n	n
NC(=O)CSc1nc2cccnc2n1-c1ccc(F)cc1	n	n	n	n	n
CN1[C@@H]2c3ccc(/C=C/c4ccccc4)c(=O)n3C[C@H]1[C@H](CO)[C@H]2C(=O)NC1CCCCC1	n	n	n	x	n
CS(=O)(=O)N(CC(=O)N1CCCCC1)Cc1ccccc1	n	n	17	n	n
COc1ccc(S(=O)(=O)Nc2ccc3c(c2)C(=O)N([C@H](C)CO)C[C@H](C)[C@H](CN(C)Cc2ccc(Oc4ccccc4)cc2)O3)cc1	n	n	31	n	n
CCC(=O)N1C[C@@H](C)[C@@H](OC)CN(C)C(=O)c2cc(NC(=O)CC(F)(F)F)ccc2OC[C@H]1C	n	n	n	x	n
Cn1cnc(CCNC(=O)C[C@@H]2CC[C@H]3[C@@H](COC[C@@H](O)CN3C(=O)C3CC3)O2)c1	n	n	n	n	81
CCCCCCCC(=O)O	n	u	n	n	n
CCCn1nc(Oc2nc(N(C)C)nc(N(C)C)n2)ccc1=O	n	x	19	n	n
COc1ccc(CNC(=O)C[C@H]2C(=O)N(Cc3ccccc3)C[C@@H]2Cc2ccccc2)cc1	n	30.2	n	n	n
Cc1ccc(OCCNC(=O)C2CCCCC2)cc1	x	x	19	x	u
Cc1ccc(S(=O)(=O)Nc2ccc3c(c2)C(=O)N([C@@H](C)CO)C[C@@H](C)[C@@H](CN(C)Cc2ccc(Cl)c(Cl)c2)OCCCC[C@@H](C)O3)cc1	n	n	17.4	x	u
CC1CCN(S(=O)(=O)c2ccc(C(=O)Nc3nnc(-c4ccco4)o3)cc2)CC1	x	90	n	n	n
CCOC(=O)C(=C1Nc2ccccc2N1)n1c(-c2cnccn2)nc2ccccc21	x	57	x	x	n
COc1ccc(S(=O)(=O)N2CCCCN3[C@H](CO)[C@H](c4ccc(C#CC(C)C)cc4)[C@H]3C2)cc1	n	n	20	n	n
Cc1ccccc1-c1ccnc2[nH]n(-c3ccccc3)c(=O)c12	n	n	24	n	n
COc1ccc(S(=O)(=O)N(C)C[C@H]2OCCCC[C@H](C)Oc3ccc(NS(=O)(=O)c4ccc(Cl)cc4)cc3C(=O)N([C@@H](C)CO)C[C@H]2C)cc1	n	n	17.3	x	n
C[C@H]1CCCCO[C@@H](CN(C)C(=O)c2ccccc2)[C@@H](C)CN([C@@H](C)CO)C(=O)c2cc(NC(=O)CCC(F)(F)F)ccc2O1	n	n	n	x	n
SMILES	PGC1a acetyl inh	DENV2 CPE rescue	SIRT5 inh	C2C12 statin	S100A4 MyoIIA
COc1ccc(C(=O)COC(=O)CCN=C2NS(=O)(=O)c3ccccc32)c(OC)c1	x	82	n	x	n
Cc1ccc(C(=O)c2ncc[nH]2)cc1	n	52	x	n	n
COc1ccc(S(=O)(=O)N(C)C[C@@H]2Oc3ncc(C#CC(C)(C)O)cc3C(=O)N([C@H](C)CO)C[C@@H]2C)cc1	n	n	n	n	n
CC(C)NC(=O)Nc1ccc2c(c1)CC(=O)N([C@@H](C)CO)C[C@@H](C)[C@H](CN(C)S(=O)(=O)c1ccccc1)O2	n	n	n	n	n
CC(=O)Nc1ccc(NC(=O)CSc2nnc(-c3cccs3)n2N)cc1	n	59.6	n	n	n
CC(C)NC(=O)N(C)C[C@@H]1Oc2c(NS(=O)(=O)c3cccs3)cccc2C(=O)N([C@@H](C)CO)C[C@H]1C	n	n	n	n	n
C[C@H]1CN([C@@H](C)CO)S(=O)(=O)c2ccc(/C=C/c3ccccc3)cc2O[C@H]1CN(C)Cc1cncnc1	n	u	n	n	n
CO[C@@H]1CN(C)C(=O)c2ccc(NS(=O)(=O)c3ccc(Cl)cc3)cc2OC[C@H](C)N(C(=O)NC(C)C)C[C@@H]1C	n	n	n	n	n
O=C1C=C(c2cccc(Br)c2)C[C@@H](c2ccc(Cl)cc2)C1	n	32	x	n	n
CCCN(CCC)C(=O)Cn1c(=O)n(CCCCC(=O)NC2CCCC2)c(=O)c2ccccc21	n	x	x	97	x
C[C@@H]1CN([C@@H](C)CO)C(=O)c2cc(NC(=O)Nc3ccc(F)cc3)ccc2O[C@@H](C)CCCCO[C@H]1CN(C)Cc1ccncc1	n	n	x	107	x
Cc1ccc(S(=O)(=O)N(C)C[C@@H]2Oc3ccc(NC(=O)NC4CCCCC4)cc3C(=O)N([C@H](C)CO)C[C@@H]2C)cc1	n	28.5	n	n	n
Nc1ccc(N)c(C(=O)O)c1	n	x	x	n	n
CCCS(=O)(=O)N1CCN(Cc2ccccc2[N+](=O)[O-])CC1	n	n	n	n	n
Cc1ccc(NC(=O)COc2ccc(/C=C3/SC(=Nc4ccccc4)N(Cc4cccnc4)C3=O)cc2)cc1	n	x	x	80	x
CCCS(=O)(=O)N1CCCC(C(=O)NCCCOC(C)C)C1 (centres undefined)	63.9	x	x	x	x
C[C@H]1CCCCO[C@H](CN(C)C(=O)Nc2ccc3c(c2)OCO3)[C@@H](C)CN([C@@H](C)CO)C(=O)c2cc(NC(=O)Cc3ccccc3)ccc2O1	n	27	x	x	x
COc1ccc(-c2ccccc2[C@@H]2[C@@H](C#N)N(C(=O)C3CC3)[C@H]2CO)cc1	n	27	x	x	n
COc1ccc2c3c([nH]c2c1)[C@@H](CO)N(C(=O)NC(C)C)CC31CN(C(=O)c2cnccn2)C1	n	n	n	x	n
COc1cccc(NC(=O)CSc2nnc(-c3cc(-c4ccccn4)nc4ccccc34)o2)c1	n	x	x	83	x
O=C(NC1CCCC1)N[C@H]1CC[C@H](CC(=O)N2CCOCC2)O[C@@H]1CO	n	n	n	n	n
NC(=O)N/N=C/c1ccc(N2CCOCC2)s1	x	n	n	x	n

Screening data from PubChem.
